# Screening results (PubChem)
# Only some compounds are listed: those with a hit (about 1.7% of all), similar ones and a draw of the others.
# TPT1 inhibitor: C. albicans TPT1 enzyme inhibition; recombinant caTPT1, FP RNA substrate dephosphorylation; inhibition, % at 5 µM; 0.81% of 300,000 active; AID 1962;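 active = inhibition above the mean of all tested compounds plus 3 SD, set per screening campaign, cut at about 24% in these data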;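 note: plate controls were DMSO alone for no effect and ferristatin control at 100 nM for full effect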
# Rpn11 block: inhibitors of human proteasome Rpn11; O00487; human 26S proteasome, Ub4-pepOG fluorescence polarization; 20S core pre-blocked with epoxomicin; inhibition, % at 20 µM; 0.59% of 360,000 active;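 active = inhibition at 20 µM, scaled to each plate's controls, above about 33%, limit read from the data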
# Target sequence (O00487 whole entry, looked up): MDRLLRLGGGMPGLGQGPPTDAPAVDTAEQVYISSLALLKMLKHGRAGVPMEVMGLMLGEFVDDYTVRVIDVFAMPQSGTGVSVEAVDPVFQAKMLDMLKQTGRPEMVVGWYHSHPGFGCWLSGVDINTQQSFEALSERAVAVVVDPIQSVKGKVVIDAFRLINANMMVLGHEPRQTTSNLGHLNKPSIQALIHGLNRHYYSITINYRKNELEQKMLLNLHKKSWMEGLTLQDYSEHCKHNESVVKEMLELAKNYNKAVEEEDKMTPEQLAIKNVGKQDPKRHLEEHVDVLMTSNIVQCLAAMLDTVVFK
# IDE cell activ: activators of human insulin-degrading enzyme in cells; P14735; HEK cells, FAbeta-B cleavage, fluorescence polarization; 0% vehicle, 100% cell-free pure enzyme wells; activation, % at 5.96 µM; 0.073% of 340,000 active; AID 493087;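 active = activation above the mean of all tested compounds plus 3 SD, set per screening campaign, cut at about 17% in these data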
# CSN inh: inhibitors of human CSN-mediated cullin deneddylation; AID 651999; Purified CSN, SCF-Nedd8-OG deneddylation, fluorescence polarization; Q92905; 0.38% of 360,000 active; inhibition, % at 12.5 µM;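 active = pattern-corrected inhibition above about 35%, with an unprinted fluorescence ratio check between 0.5 and 1.5, limit read from the data, passing the limit was not always enough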;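 note: 0% = enzyme with substrate and 100% = substrate without enzyme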
#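 Material: human Csn5 produced in HEK293T cells; Input: enzyme 0.24 nM; Reagent: SCFSkp2-Nedd8OG substrate at 10 nM final; Dosing: 12.5 µM compound; Incubation: 90 min reaction at room temperature; Detection: fluorescence polarization of the substrate; Evaluation: % inhibition of substrate cleavage by Csn5; Control set: substrate-only high control, full reaction low control.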
# IDE cell inh: inhibitors of human insulin-degrading enzyme in cells; P14735; HEK cells, FAbetaB cleavage, fluorescence polarization; inhibition, % at 5.59 µM; 0.41% of 320,000 active; AID 434962;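 active = percent inhibition above the average of all tested compounds plus 3 SD, set per screening campaign, cut at about 16% in these data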;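 note: IDE supplied by intact live HEK cells; FP after avidin binding of uncleaved biotin substrate so inhibition keeps polarization high; 0% = DMSO wells and 100% = 60 µM reference IDE inhibitor Ii1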
# HNF4A DNA FP: change in binding of human HNF4 alpha to DNA | P41235 | HNF4a-FITC DNA binding, fluorescence polarization, 1 h | activity change, % at 10 µM | 0.3% of 360,000 active | AID 1224865; in the data active = activity change above about 30%, passing the limit was not always enough
# caTPT1 confirm: TPT1 (C. albicans) inhibition, confirmation. shares compounds with TPT1 inhibitor. AID 2149. 74% of 2,400 active. recombinant caTPT1, fluorescence polarization, RNase T1 coupled. inhibition, % at 5 µM;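 active = inhibition above the primary screen limit, the mean inhibition of all tested compounds plus 3 SD, cut at about 25% in these data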
# RNase T1 inh: counter-screen for TPT1 inhibitors: inhibitors of Aspergillus oryzae RNase T1. shares compounds with TPT1 inhibitor. RNase T1 cleavage, fluorescence polarization, 1536-well. inhibition, % at 5 µM. 83% of 2,400 active. AID 2153;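 active = inhibition above the solvent-only control well mean plus 3 SD, limit set per screening run, cut at about 23% in these data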;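 note: plate controls were DMSO wells with enzyme for no effect and wells without RNase T1 for full effect; inhibitors block cleavage so intact labeled substrate keeps polarization high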
# Target sequence (P00651 whole entry, looked up): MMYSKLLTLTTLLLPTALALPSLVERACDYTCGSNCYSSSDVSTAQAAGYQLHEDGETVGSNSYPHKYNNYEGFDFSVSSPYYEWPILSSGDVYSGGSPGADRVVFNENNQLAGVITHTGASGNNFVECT
# The depositor's hits bear a star; x = no result shown; + = active, no number.
SMILES,TPT1 inhibitor,Rpn11 block,IDE cell activ,CSN inh,IDE cell inh,HNF4A DNA FP,caTPT1 confirm,RNase T1 inh
COc1ccccc1N1CCN(Cc2ccc(O)c3ncccc23)CC1,-3,8,-1,-1,5,-1,x,x
CC1CC(=O)Nc2ccccc2N1S(=O)(=O)c1ccc(Cl)cc1 (stereo not given),74*,-2,4,5,5,3,2,7
COc1cc(N2CCCC2)c(OC)cc1/C=C(/C#N)c1ccc(F)cc1,143*,x,-7,23,4,82,132*,134*
O=C1c2ccccc2S(=O)(=O)c2cc(N3CCN(C(=O)c4ccccc4)CC3)ccc21,35*,x,x,x,-3,x,61*,70*
COc1ccc(CN2C(=O)c3ccccc3C(/C=N/OCc3ccc(Cl)cc3)C2=O)cc1 (stereo not given),43*,9,0,-3,4,2,65*,75*
COc1ccc(Br)cc1S(=O)(=O)N(CC(=O)N1CCOCC1)c1ccccc1,43*,9,2,3,5,-2,6,10
Cc1ccc(C(=O)NN2C(=O)/C(=C/c3cccn3C)SC2=S)cc1,79*,x,3,21,12,88*,96*,112*
O=C(NCCc1c[nH]c2ccccc12)C(=O)NCC(c1ccco1)N1CCN(c2ccccc2F)CC1 (stereo not given),51*,1,1,-4,-1,2,2,5
COc1ccccc1OCCC(=O)OCC(=O)c1c(N)n(C)c(=O)n(C)c1=O,113*,-6,4,-1,4,1,12,19
CCCCc1nc2ccccc2c(N)c1CCC (tested in a mixture with another compound),40*,-16,1,-4,0,-2,4,5
C=Cn1cc[n+](CC(=O)c2ccc(-c3ccccc3)cc2)c1,0,0,-9,1,1,5,x,x
c1ccc2c(c1)[nH]c1c(N3CCSCC3)ncnc12,-6,-3,-10,-8,11,-4,x,x
O=C(NCCN1CCOCC1)C(=O)NCC1OCCN1S(=O)(=O)c1ccc(Cl)cc1 (stereo not given),x,0,x,-3,x,-1,x,x
O=C(Nc1ccccc1)c1ccc(NCCc2ccccc2)c([N+](=O)[O-])c1,45*,x,6,133,1,152,105*,115*
O=C(O)c1ccccc1C=NNc1ccc([N+](=O)[O-])cn1,x,2,5,2,x,1,x,x
Cc1cc2nc(NC(=O)C3(C)CCN(C)C3)[nH]c2cc1C (stereo not given),x,0,x,1,x,2,x,x
CCOC(=O)C1CCCN(C2=NC(=O)/C(=C/c3ccc(OC)cc3OC)S2)C1 (stereo not given),x,2,0,5,x,5,x,x
CCOc1ccc(N2C(=O)C3Sc4[nH]c(=O)sc4C(/C=C/c4ccccc4)C3C2=O)cc1 (stereo not given),51*,x,-11,16,5,34,34*,40*
Cc1nn(C)c(C)c1N1C(=O)c2cccc3c(N)ccc(c23)C1=O,-106,-243,12,-72,7,-91,x,x
NNC(=O)c1oc2nc(-c3ccccc3)cc(-c3ccccc3)c2c1N,-1,9,0,3,1,5,x,x
CCOC(=O)c1sc2nc(C)nc(SCC(=O)NC(C)CCc3ccccc3)c2c1C (stereo not given),25*,32,5,7,-1,17,41*,51*
O=C(C[n+]1ccccc1)c1ccc(-c2ccccc2)cc1,40*,6,-9,-2,7,4,4,9
COc1ccc2nc(-n3c(C)ccc3C)sc2c1,-1,1,-2,4,4,4,x,x
CCc1ccc2[nH]c(O)c(N=Nc3nc(-c4ccccc4)cs3)c2c1,43*,33,8,8,2,14,26*,40*
COc1ccc(C)cc1NC(=O)NC1CC(=O)N(c2ccc3c(c2)OCCO3)C1 (stereo not given),x,-2,x,-2,x,1,x,x
SMILES,TPT1 inhibitor,Rpn11 block,IDE cell activ,CSN inh,IDE cell inh,HNF4A DNA FP,caTPT1 confirm,RNase T1 inh
CCCCCCNC(=O)C(C#N)c1nc2ccccc2nc1N1CCCC1 (stereo not given),63*,19,-7,40*,-2,37,28*,33*
CCCCCCc1cc2cc(S(=O)(=O)c3ccc(F)cc3)c(=O)oc2cc1O,17,11,1,3,1,-4,x,x
O=C1/C(=C/c2ccc(Br)cc2)Oc2cc(O)ccc21,63*,38,-12,24,13,8,77*,79*
COCCNC(=O)C(OC(=O)c1ccco1)c1ccc(OC)cc1 (stereo not given),x,2,6,2,x,-3,x,x
CC1(C)CC(=O)C=C(c2ccc(COC(=O)C(c3ccccc3)c3ccccc3)cc2)C1=O,x,-8,x,0,x,1,x,x
C=Cc1ccc(N=Cc2c(O)ccc3ccccc23)cc1,40*,x,0,39*,-1,80,129*,133*
O=C(O)c1ccc(N/N=C/c2ccc(-c3cccc(Cl)c3)o2)cc1,3,10,1,7,6,1,x,x
Cc1c(Cc2ccccc2)sc(/N=C/c2ccc3ccccc3c2)c1C(N)=O,56*,31,2,-1,8,13,8,13
Nc1nc(SCC(=O)Nc2ccc3c(c2)OCO3)n[nH]1,41*,1,-1,1,3,-1,2,3
N=c1oc2cc(O)ccc2cc1C(=O)Nc1ccc(Cl)cc1,50*,12,-3,5,-12,34,70*,80*
Cc1nc(-c2coc3cc(C)c(N=O)c(O)c3/c2=N\N)cs1,80*,3,4,2,4,1,9,15
O=C1c2cccc3cccc(c23)C(=O)N1c1nccs1,1,-2,-2,-3,8,-1,x,x
Cc1cc(Cl)ccc1NC(=O)CSc1nnc(Cc2cccs2)n1Cc1ccco1,4,8,-1,-1,-2,42*,x,x
CC1=NOC(=O)/C1=C/c1ccc(N(C)C)cc1,78*,x,x,x,6,x,97*,114*
O=Cc1cn(CC(O)CN2CCCCC2)c2ccccc12 (stereo not given),-1,0,3,3,-1,3,x,x
Cc1ccc(-c2nnc(Nc3ccc4c(c3)OCO4)c3ccccc23)cc1S(=O)(=O)NC(C)C,52*,15,-1,6,2,2,7,12
COc1ccc(C2=NN(C(=O)c3cccc([N+](=O)[O-])c3)C(c3cccc([N+](=O)[O-])c3)C2)cc1 (stereo not given),1,-4,-2,2,2,1,x,x
O=C(c1cnc(Cl)c(Cl)c1)N1CCN(S(=O)(=O)c2cccs2)CC1,x,-1,x,7,x,-1,x,x
CC1(C)CCN2CCC(C)(C)c3c(O)ccc1c32,48*,-31,-15,-75,11,-19,36*,50*
